According to PMC8721254 (Journal of Advanced Research, 2021):

Key:
RBL-2H3 cells = experiment: β-hexosaminidase; format: cell-based, rat; settings: DNP-HSA-induced degranulation of RBL-2H3
Outline: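 Rat basophilic leukaemia RBL-2H3 cells were seeded at 72 × 10^3 cells/well and sensitized overnight with anti-DNP-HSA IgE, then moved to DMEM containing 1 mg/mL BSA. Test compound, vehicle (0.1% DMSO) or cromolyn was preincubated 5 min at 37 °C, and degranulation was triggered with DNP (10 ng/mL). After 1 h, supernatant β-hexosaminidase was read at 405 nm with p-nitrophenyl-N-acetyl-β-D-glucosaminide substrate. Values are relative to DNP-HSA as 100%, analysed by one-way ANOVA/Bonferroni.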

[1] = test system: OVA-induced allergic lung inflammation; experiment: OVA-induced allergic lung inflammation and remodeling; format: in vivo, Balb/c mice; settings: mice, oral, equimolar doses equivalent to 5.5 mg/kg prednisone (compound 7 9.1 mg/kg); for number of peribronchiolar eosinophils / number of peribronchiolar mast cells: vs allergic mice; for peribronchiolar collagen density / peribronchiolar smooth muscle (α-actin): vs vehicle-treated allergic mice
Outline: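 Male Balb/c mice, 4–5 weeks old (n = 5/group), sensitized with subcutaneous OVA on alum on days 1 and 11 plus intranasal OVA on day 11. Intranasal OVA challenges followed on two consecutive days weekly for six weeks; controls got saline. Oral dosing in 0.5% carboxymethyl cellulose (1 mL/kg) was given 30 min before each challenge, then daily for 4 weeks until euthanasia. Formalin-fixed lungs were scored for α-actin (immunohistochemistry) and collagen (Masson's trichrome); one-way ANOVA with Tukey test.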

[2] = Chemical stability in simulated gastric fluid; format: physicochemical; settings: simulated gastric fluid (SGF) without pepsin, pH 1.2
Outline: (§1)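 Test compound was taken from a 10 mM DMSO stock and diluted into PBS pH 7.4 or pepsin-free SGF pH 1.2 (0.5% DMSO final), in triplicate. Samples were incubated at 37 ± 0.5 °C for 24 h with sampling at intervals. Parent compound, glucocorticoid, H2S-donor moiety and succinate metabolite were quantified by C18 RP-HPLC (CH3CN/water 0.1% TFA gradient; UV 234/250/300 nm) against calibration standards. Results are % remaining, mean ± SD, n = 3.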

[3] = Chemical stability in saline phosphate buffer; format: physicochemical; settings: phosphate buffered saline (PBS), pH 7.4
Outline: as §1

[4] = Enzymatic stability in human serum; format: in vitro ADME
Outline: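 Sterile-filtered human serum was spiked with test compound from a 10 mM DMSO stock (1% DMSO), in triplicate, at 37 °C. Aliquots taken at intervals up to 24 h were deproteinized with an equal volume of CH3CN containing 0.1% TFA. Samples were vortexed, sonicated 3 min, centrifuged 5 min at 2500 g, filtered, and analysed by C18 RP-HPLC against calibration standards. Half-life is reported as mean ± SD, n = 3.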

BSMCs [5] = experiment: Intracellular H2S release; format: cell-based; settings: WSP-1-preloaded BSMCs, 40 min
Outline: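 Bronchial smooth muscle cells were grown at 37 °C in 5% CO2 with 1% pen/strep and seeded at 30 × 10^3 cells/well. Cells were loaded with the H2S-sensitive dye WSP-1, then exposed to test compound, vehicle, or diallyl disulfide as reference donor. Fluorescence was recorded spectrofluorometrically for 40 min and expressed as fluorescence index, mean ± SEM.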

BSMCs [6] = experiment: Membrane hyperpolarizing effects on BSMCs; format: cell-based; settings: reference NS1619 10 µM

| remaining at 24 h, 50 µM [2] | remaining at 24 h, 50 µM [3] | half-life at 100 µM [4] | Structure (SMILES) | inhibition of mast cell degranulation (β-hexosaminidase release) (RBL-2H3 cells; 100 and 300 µM) | number of peribronchiolar eosinophils [1] | number of peribronchiolar mast cells [1] | peribronchiolar collagen density [1] | peribronchiolar smooth muscle (α-actin) [1] | Intracellular H2S release, fluorescence index (FI) (BSMCs [5]; 100 and 300 µM) | hyperpolarizing effect compared to NS1619 10 µM (BSMCs [6]; 100 µM) | hyperpolarizing effect compared to NS1619 10 µM (BSMCs [6]; 300 µM) | Intracellular H2S release, fluorescence index (FI) (BSMCs [5]; 100 µM, vs vehicle) | Intracellular H2S release, fluorescence index (FI) (BSMCs [5]; 300 µM) | inhibition of mast cell degranulation (β-hexosaminidase release) (RBL-2H3 cells; 300 µM) |
| --- | --- | --- | --- | --- | --- | --- | --- | --- | --- | --- | --- | --- | --- | --- |
| 99 ± 1% | 99 ± 2% | 10 ± 1 min | C[C@@H]1C[C@H]2[C@@H]3CCC4=CC(=O)C=C[C@]4(C)[C@@]3(F)[C@@H](O)C[C@]2(C)[C@@]1(O)C(=O)COC(=O)CCC(=O)Oc1ccc(-c2cc(=S)ss2)cc1 [Compound 6, 2-((8S,9R,10S,11S,13S,14S,16R,17R)-9-fluoro-11,17-dihydroxy-10,13,16-trimethyl-3-oxo-6,7,8,9,10,11,12,13,14,15,16,17-dodecahydro-3H-cyclopenta[a]phenanthren-17-yl)-2-oxoethyl (4-(3-thioxo-3H-1,2-dithiol-5-yl)phenyl) succinate] | – | – | – | – | – | did not cause any significant increase in fluorescence | – | – | – | – | – |
| 99 ± 1% | 97 ± 1% | 15 ± 2 min | C[C@]12C=CC(=O)C=C1CC[C@@H]1[C@@H]2C(=O)C[C@@]2(C)[C@H]1CC[C@]2(O)C(=O)COC(=O)CCC(=O)Oc1ccc(C(N)=S)cc1 [Compound 7, 4-carbamothioylphenyl (2-((8S,9S,10R,13S,14S,17R)-17-hydroxy-10,13-dimethyl-3,11-dioxo-6,7,8,9,10,11,12,13,14,15,16,17-dodecahydro-3H-cyclopenta[a]phenanthren-17-yl)-2-oxoethyl) succinate] | significant inhibitory effect on mast cell degranulation | significantly reduced | significantly reduced | significantly more efficient than the parent prednisone | significantly more efficient than the parent prednisone | significant increase in the intracellular level of H2S | about 240% | about 309% | – | – | – |
| 99 ± 1% | 99 ± 2% | 9 ± 2 min | C[C@]12C=CC(=O)C=C1CC[C@@H]1[C@@H]2C(=O)C[C@@]2(C)[C@H]1CC[C@]2(O)C(=O)COC(=O)CCC(=O)Oc1ccc(-c2cc(=S)ss2)cc1 [Compound 8, 2-((8S,9S,10R,13S,14S,17R)-17-hydroxy-10,13-dimethyl-3,11-dioxo-6,7,8,9,10,11,12,13,14,15,16,17-dodecahydro-3H-cyclopenta[a]phenanthren-17-yl)-2-oxoethyl (4-(3-thioxo-3H-1,2-dithiol-5-yl)phenyl) succinate] | – | – | – | – | – | did not cause any significant increase in fluorescence | – | – | – | – | – |

Second part, the molecule before the results:

| Structure (SMILES) | remaining at 24 h, 50 µM [2] | remaining at 24 h, 50 µM [3] | half-life at 100 µM [4] | inhibition of mast cell degranulation (β-hexosaminidase release) (RBL-2H3 cells; 100 and 300 µM) | number of peribronchiolar eosinophils [1] | number of peribronchiolar mast cells [1] | peribronchiolar collagen density [1] | peribronchiolar smooth muscle (α-actin) [1] | Intracellular H2S release, fluorescence index (FI) (BSMCs [5]; 100 and 300 µM) | hyperpolarizing effect compared to NS1619 10 µM (BSMCs [6]; 100 µM) | hyperpolarizing effect compared to NS1619 10 µM (BSMCs [6]; 300 µM) | Intracellular H2S release, fluorescence index (FI) (BSMCs [5]; 100 µM, vs vehicle) | Intracellular H2S release, fluorescence index (FI) (BSMCs [5]; 300 µM) | inhibition of mast cell degranulation (β-hexosaminidase release) (RBL-2H3 cells; 300 µM) |
| --- | --- | --- | --- | --- | --- | --- | --- | --- | --- | --- | --- | --- | --- | --- |
| C[C@]12C=CC(=O)C=C1CC[C@@H]1[C@@H]2C(=O)C[C@@]2(C)[C@H]1CC[C@]2(O)C(=O)CO [Compound 2, prednisone, reference compound] | – | – | – | totally inactive | significantly reduced | significantly reduced | efficient in reducing | efficient in reducing | – | – | – | – | – | – |
| C=CCSSCC=C [DADS, diallyl disulfide, reference compound] | – | – | – | – | – | – | – | – | – | – | – | significant FI increase | – | – |
| NC(=S)c1ccc(O)cc1 [TBZ, 4-hydroxy-thiobenzamide, reference compound] | – | – | – | – | – | – | – | – | – | 38% | 43% | slight increase of FI | massive increase in FI | significant inhibition of RBL-2H3 degranulation |
